According to ChEMBL document CHEMBL2086320, “New synthetic inhibitors of fatty acid synthase with anticancer activity” (J Med Chem, 2012):
The source made the active and inactive calls. The calls are words filed in the database; no cut-off is given here.

Experiments:
SK-BR-3 = experiment: Cytotoxicity against human SKBR3 cells after 48 hrs by MTT assay; format: functional, cell-based; details: SK-BR-3, 48 h
Method in brief: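 MTT colorimetric assay: cells seeded at 5 or 7 x 10³ cells/well, attached overnight, then given fresh medium with a range of compound concentrations for 48 h at 37 °C, 5% CO2. MTT added for 3 h, formazan dissolved in DMSO, absorbance read at 570 or 540 nm. IC50 as mean±SEM from at least two independent experiments in duplicate or triplicate.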

[1] = target: Fatty acid synthase (Homo sapiens) (UniProt P49327); experiment: Inhibition of FASN in human SK-BR-3 cells assessed as oxidation of NADPH at 25 uM after 24 hrs by Spectrophotometric analysis relative to control; format: cell-based
[2] = target: Fatty acid synthase (Homo sapiens) (UniProt P49327); experiment: Inhibition of FASN in human SK-BR-3 cells assessed as oxidation of NADPH at 76 uM after 24 hrs by Spectrophotometric analysis relative to control; format: cell-based
[3] = target: Fatty acid synthase (Homo sapiens) (UniProt P49327); experiment: Inhibition of FASN in human SK-BR-3 cells assessed as oxidation of NADPH at 26 uM after 24 hrs by Spectrophotometric analysis relative to control; format: cell-based
[4] = target: Fatty acid synthase (Homo sapiens) (UniProt P49327); experiment: Inhibition of FASN in human SK-BR-3 cells assessed as oxidation of NADPH at 41 uM after 24 hrs by Spectrophotometric analysis relative to control; format: cell-based
[5] = target: Fatty acid synthase (Homo sapiens) (UniProt P49327); experiment: Inhibition of FASN in human SK-BR-3 cells assessed as oxidation of NADPH at 78 uM after 24 hrs by Spectrophotometric analysis relative to control; format: cell-based
[6] = target: Fatty acid synthase (Homo sapiens) (UniProt P49327); experiment: Inhibition of FASN in human SK-BR-3 cells assessed as oxidation of NADPH at 42 uM after 24 hrs by Spectrophotometric analysis relative to control; format: cell-based
[7] = target: Fatty acid synthase (Homo sapiens) (UniProt P49327); experiment: Inhibition of FASN in human SK-BR-3 cells assessed as oxidation of NADPH at 17 uM after 24 hrs by Spectrophotometric analysis relative to control; format: cell-based
[8] = target: Fatty acid synthase (Homo sapiens) (UniProt P49327); experiment: Inhibition of FASN in human SK-BR-3 cells assessed as oxidation of NADPH at 39 uM after 24 hrs by Spectrophotometric analysis relative to control; format: cell-based
[9] = target: Fatty acid synthase (Homo sapiens) (UniProt P49327); experiment: Inhibition of FASN in human SK-BR-3 cells assessed as oxidation of NADPH at 23 uM after 24 hrs by Spectrophotometric analysis relative to control; format: cell-based
[10] = target: Fatty acid synthase (Homo sapiens) (UniProt P49327); experiment: Inhibition of FASN in human SK-BR-3 cells assessed as oxidation of NADPH at 28 uM after 24 hrs by Spectrophotometric analysis relative to control; format: cell-based
[11] = target: Fatty acid synthase (Homo sapiens) (UniProt P49327); experiment: Inhibition of FASN in human SK-BR-3 cells assessed as oxidation of NADPH at 8 uM after 24 hrs by Spectrophotometric analysis relative to control; format: cell-based
[12] = target: Fatty acid synthase (Homo sapiens) (UniProt P49327); experiment: Inhibition of FASN in human SK-BR-3 cells assessed as oxidation of NADPH at 22 uM after 24 hrs by Spectrophotometric analysis relative to control; format: cell-based
[13] = target: Receptor tyrosine-protein kinase erbB-2 (Homo sapiens) (UniProt P04626); experiment: Inhibition of HER2 phosphorylation in human SK-BR-3 cells after 6 hrs by Western blot analysis; format: cell-based; details: concentration not given here
Method in brief: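 SK-Br3 cells treated for 6, 12 or 24 h, harvested with trypsin-EDTA, lysed in Tris-HCl pH 7.5/EDTA/NaCl/PMSF buffer at 4 °C. Equal protein run on 3-8% SDS-PAGE and transferred to nitrocellulose. Membranes probed overnight at 4 °C with anti-phospho-HER2 mouse monoclonal, then peroxidase secondary and chemiluminescence. Re-probed for β-actin as loading control. Gels are representative of at least two independent experiments.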

[14] = target: Fatty acid synthase (Homo sapiens) (UniProt P49327); experiment: Inhibition of FASN in human SK-BR-3 cells assessed as oxidation of NADPH at 31 uM after 24 hrs by Spectrophotometric analysis relative to control; format: cell-based
[15] = target: Fatty acid synthase (Homo sapiens) (UniProt P49327); experiment: Inhibition of FASN in human SK-BR-3 cells assessed as oxidation of NADPH at 36 uM after 24 hrs by Spectrophotometric analysis relative to control; format: cell-based
[16] = target: Fatty acid synthase (Homo sapiens) (UniProt P49327); experiment: Inhibition of FASN in human SK-BR-3 cells assessed as oxidation of NADPH at 47 uM after 24 hrs by Spectrophotometric analysis relative to control; format: cell-based
[17] = target: Fatty acid synthase (Homo sapiens) (UniProt P49327); experiment: Inhibition of FASN in human SK-BR-3 cells assessed as oxidation of NADPH at 5 uM after 24 hrs by Spectrophotometric analysis relative to control; format: cell-based

Sequence of Fatty acid synthase (Homo sapiens) (P49327 whole entry, looked up): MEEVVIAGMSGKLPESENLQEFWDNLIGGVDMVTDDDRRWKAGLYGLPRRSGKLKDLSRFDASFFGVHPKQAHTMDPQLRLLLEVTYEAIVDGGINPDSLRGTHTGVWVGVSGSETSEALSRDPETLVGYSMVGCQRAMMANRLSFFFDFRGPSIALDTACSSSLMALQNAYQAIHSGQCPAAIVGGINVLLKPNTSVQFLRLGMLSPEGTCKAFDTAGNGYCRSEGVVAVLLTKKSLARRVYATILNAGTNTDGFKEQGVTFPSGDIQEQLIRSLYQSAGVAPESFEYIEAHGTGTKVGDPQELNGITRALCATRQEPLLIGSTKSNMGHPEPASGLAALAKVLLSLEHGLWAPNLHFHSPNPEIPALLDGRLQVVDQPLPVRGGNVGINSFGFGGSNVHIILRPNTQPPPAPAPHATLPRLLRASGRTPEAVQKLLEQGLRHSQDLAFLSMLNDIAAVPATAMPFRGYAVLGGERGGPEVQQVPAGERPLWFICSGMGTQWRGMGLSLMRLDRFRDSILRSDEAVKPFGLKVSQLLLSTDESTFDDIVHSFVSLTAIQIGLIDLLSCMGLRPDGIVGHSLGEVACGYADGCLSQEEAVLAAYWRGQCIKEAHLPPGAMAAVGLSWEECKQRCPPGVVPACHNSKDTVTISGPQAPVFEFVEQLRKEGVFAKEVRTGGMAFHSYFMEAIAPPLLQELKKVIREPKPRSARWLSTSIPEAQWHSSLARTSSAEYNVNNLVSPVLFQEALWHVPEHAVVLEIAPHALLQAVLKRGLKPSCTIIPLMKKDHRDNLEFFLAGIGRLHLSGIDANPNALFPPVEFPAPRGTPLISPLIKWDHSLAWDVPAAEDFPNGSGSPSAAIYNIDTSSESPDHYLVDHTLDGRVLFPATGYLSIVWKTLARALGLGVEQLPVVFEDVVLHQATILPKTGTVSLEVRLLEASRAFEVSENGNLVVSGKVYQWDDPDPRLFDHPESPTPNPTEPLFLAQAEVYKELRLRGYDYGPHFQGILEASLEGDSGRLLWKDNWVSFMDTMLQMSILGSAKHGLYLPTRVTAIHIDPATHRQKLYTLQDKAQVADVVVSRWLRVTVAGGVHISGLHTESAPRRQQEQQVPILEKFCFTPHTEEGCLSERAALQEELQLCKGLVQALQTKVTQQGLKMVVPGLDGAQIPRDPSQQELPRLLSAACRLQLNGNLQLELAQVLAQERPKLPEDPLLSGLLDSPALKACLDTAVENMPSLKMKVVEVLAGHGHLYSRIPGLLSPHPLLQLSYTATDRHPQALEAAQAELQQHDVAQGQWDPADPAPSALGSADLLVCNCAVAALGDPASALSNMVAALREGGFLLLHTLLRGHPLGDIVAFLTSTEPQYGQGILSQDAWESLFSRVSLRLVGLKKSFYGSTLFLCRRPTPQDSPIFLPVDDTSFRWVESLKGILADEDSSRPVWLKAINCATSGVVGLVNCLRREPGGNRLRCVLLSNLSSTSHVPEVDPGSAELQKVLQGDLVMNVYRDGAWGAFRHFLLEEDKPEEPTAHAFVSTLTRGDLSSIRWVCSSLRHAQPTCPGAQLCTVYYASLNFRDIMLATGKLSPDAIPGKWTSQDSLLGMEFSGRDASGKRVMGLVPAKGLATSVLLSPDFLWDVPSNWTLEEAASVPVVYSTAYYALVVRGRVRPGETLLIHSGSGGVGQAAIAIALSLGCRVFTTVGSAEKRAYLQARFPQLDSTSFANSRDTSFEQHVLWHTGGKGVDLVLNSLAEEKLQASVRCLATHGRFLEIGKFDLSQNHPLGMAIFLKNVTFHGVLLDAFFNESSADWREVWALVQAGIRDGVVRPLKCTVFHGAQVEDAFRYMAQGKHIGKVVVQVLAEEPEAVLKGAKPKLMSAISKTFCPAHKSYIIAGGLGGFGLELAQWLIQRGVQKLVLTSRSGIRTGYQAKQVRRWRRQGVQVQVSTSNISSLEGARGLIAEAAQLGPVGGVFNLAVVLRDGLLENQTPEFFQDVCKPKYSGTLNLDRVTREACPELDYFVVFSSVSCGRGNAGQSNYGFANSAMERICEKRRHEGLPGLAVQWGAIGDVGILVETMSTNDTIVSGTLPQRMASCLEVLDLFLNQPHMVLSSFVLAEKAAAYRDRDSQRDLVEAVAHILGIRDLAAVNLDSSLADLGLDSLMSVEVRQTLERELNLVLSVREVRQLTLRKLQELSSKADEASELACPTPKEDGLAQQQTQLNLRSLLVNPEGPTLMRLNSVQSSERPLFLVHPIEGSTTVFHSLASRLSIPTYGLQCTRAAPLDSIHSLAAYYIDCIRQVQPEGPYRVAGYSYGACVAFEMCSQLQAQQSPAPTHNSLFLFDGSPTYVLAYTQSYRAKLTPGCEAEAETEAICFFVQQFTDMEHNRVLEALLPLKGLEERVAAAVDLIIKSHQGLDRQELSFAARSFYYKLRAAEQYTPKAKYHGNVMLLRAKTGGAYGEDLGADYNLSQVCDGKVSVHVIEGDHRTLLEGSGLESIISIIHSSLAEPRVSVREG
Sequence of Receptor tyrosine-protein kinase erbB-2 (Homo sapiens) (P04626 whole entry): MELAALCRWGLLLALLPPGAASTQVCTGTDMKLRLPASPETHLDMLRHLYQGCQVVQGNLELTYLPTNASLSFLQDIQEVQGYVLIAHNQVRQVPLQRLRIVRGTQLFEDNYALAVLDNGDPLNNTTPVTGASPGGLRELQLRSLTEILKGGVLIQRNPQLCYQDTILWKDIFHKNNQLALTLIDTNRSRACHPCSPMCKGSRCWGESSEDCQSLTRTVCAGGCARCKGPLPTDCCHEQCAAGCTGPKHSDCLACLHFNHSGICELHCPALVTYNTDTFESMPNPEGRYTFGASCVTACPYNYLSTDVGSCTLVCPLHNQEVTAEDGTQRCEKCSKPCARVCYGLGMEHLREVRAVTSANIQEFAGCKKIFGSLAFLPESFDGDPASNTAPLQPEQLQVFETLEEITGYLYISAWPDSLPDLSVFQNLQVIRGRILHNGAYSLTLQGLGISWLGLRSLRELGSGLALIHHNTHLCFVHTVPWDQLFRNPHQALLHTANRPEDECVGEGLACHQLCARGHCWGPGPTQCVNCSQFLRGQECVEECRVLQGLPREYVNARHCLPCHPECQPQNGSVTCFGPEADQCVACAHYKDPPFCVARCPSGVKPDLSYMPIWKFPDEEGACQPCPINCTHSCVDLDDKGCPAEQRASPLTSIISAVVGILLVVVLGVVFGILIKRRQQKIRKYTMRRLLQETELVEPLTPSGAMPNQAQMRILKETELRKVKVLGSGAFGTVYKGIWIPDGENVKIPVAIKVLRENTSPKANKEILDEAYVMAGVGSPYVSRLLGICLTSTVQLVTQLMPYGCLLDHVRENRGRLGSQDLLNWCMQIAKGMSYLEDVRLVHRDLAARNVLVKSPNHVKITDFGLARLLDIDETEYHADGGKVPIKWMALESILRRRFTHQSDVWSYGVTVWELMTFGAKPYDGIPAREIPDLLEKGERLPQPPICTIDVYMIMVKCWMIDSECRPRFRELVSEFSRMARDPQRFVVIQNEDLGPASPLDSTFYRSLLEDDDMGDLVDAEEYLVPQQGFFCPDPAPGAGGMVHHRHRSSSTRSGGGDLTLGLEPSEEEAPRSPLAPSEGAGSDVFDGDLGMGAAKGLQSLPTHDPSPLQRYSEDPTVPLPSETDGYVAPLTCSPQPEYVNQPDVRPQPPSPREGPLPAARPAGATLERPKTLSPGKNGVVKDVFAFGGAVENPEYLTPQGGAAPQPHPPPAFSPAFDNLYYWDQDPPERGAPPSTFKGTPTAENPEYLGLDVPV

Row | SMILES | IC50 (SK-BR-3) | further results
1 | O=C(Oc1ccc(OC(=O)c2cc(O)c(O)c(O)c2)cc1)c1cc(O)c(O)c(O)c1 | 25 µM | inhibition [1]: inactive
2 | O=C(Oc1cc2ccccc2cc1OC(=O)c1cc(O)c(O)c(O)c1)c1cc(O)c(O)c(O)c1 | 76 µM | inhibition [2]: 31%
3 | O=C(Oc1cccc2c(OC(=O)c3cc(O)c(O)c(O)c3)cccc12)c1cc(O)c(O)c(O)c1 | 26 µM | inhibition [3]: 30%
4 | O=C(Oc1ccc(OC(=O)c2cc(O)c(O)c(O)c2)c2c1CCCC2)c1cc(O)c(O)c(O)c1 | 41 µM | inhibition [4]: inactive
5 | O=C(Oc1cccc2cccc(OC(=O)c3cc(O)c(O)c(O)c3)c12)c1cc(O)c(O)c(O)c1 | 78 µM | inhibition [5]: inactive
6 | O=C(O[C@@H]1CCCC[C@H]1OC(=O)c1cc(O)c(O)c(O)c1)c1cc(O)c(O)c(O)c1 (relative stereo) | > 150 µM | –
7 | O=C(Oc1cccc(OC(=O)c2cc(O)c(O)c(O)c2)c1)c1cc(O)c(O)c(O)c1 | 42 µM | inhibition [6]: inactive
8 | O=C(O[C@H]1CCCC[C@H]1OC(=O)c1cc(O)c(O)c(O)c1)c1cc(O)c(O)c(O)c1 | > 150 µM | –
9 | O=C(Oc1ccc2ccc(OC(=O)c3cc(O)c(O)c(O)c3)cc2c1)c1cc(O)c(O)c(O)c1 | 26 µM | inhibition [3]: inactive
10 | O=C(Oc1ccc(OC(=O)c2cc(O)c(O)c(O)c2)c2ccccc12)c1cc(O)c(O)c(O)c1 | 29 µM | –
11 | O=C(Oc1ccc(OC(=O)c2cc(O)c(O)c(O)c2)c(-c2ccccc2)c1)c1cc(O)c(O)c(O)c1 | 17 µM | inhibition [7]: inactive
12 | O=C(Oc1ccc2ccccc2c1OC(=O)c1cc(O)c(O)c(O)c1)c1cc(O)c(O)c(O)c1 | 74 µM | –
13 | O=C(Oc1ccc2c(OC(=O)c3cc(O)c(O)c(O)c3)cccc2c1)c1cc(O)c(O)c(O)c1 | 39 µM | inhibition [8]: inactive
14 | O=C(OCCOC(=O)c1cc(O)c(O)c(O)c1)c1cc(O)c(O)c(O)c1 | > 150 µM | –
15 | Cc1cc(OC(=O)c2cc(O)c(O)c(O)c2)ccc1OC(=O)c1cc(O)c(O)c(O)c1 | 23 µM | inhibition [9]: inactive
16 | O=C(O[C@H]1CC[C@H](OC(=O)c2cc(O)c(O)c(O)c2)c2ccccc21)c1cc(O)c(O)c(O)c1 | 42 µM | inhibition [6]: 41%
17 | COC(=O)c1cc(OC(=O)c2cc(O)c(O)c(O)c2)c2ccccc2c1OC(=O)c1cc(O)c(O)c(O)c1 | 28 µM | inhibition [10]: inactive
18 | O=C(Oc1ccccc1OC(=O)c1cc(O)c(O)c(O)c1)c1cc(O)c(O)c(O)c1 | 125 µM | –
19 | COc1cc(OC(=O)c2cc(O)c(O)c(O)c2)ccc1OC(=O)c1cc(O)c(O)c(O)c1 | 8 µM | inhibition [11]: inactive
20 | O=C(O[C@H]1CC[C@@H](OC(=O)c2cc(O)c(O)c(O)c2)c2ccccc21)c1cc(O)c(O)c(O)c1 | 22 µM | inhibition [12]: inactive
21 | O=C(O[C@@H]1Cc2c(O)cc(O)cc2O[C@@H]1c1cc(O)c(O)c(O)c1)c1cc(O)c(O)c(O)c1 [EPIGALOCATECHIN GALLATE] | 149 µM | inhibition [13]: 18%
22 | O=C(Oc1cc2c(c(OC(=O)c3cc(O)c(O)c(O)c3)c1)CCCC2)c1cc(O)c(O)c(O)c1 | 31 µM | inhibition [14]: inactive
23 | O=C(Oc1cc(OC(=O)c2cc(O)c(O)c(O)c2)c2ccccc2c1)c1cc(O)c(O)c(O)c1 | 21 µM | –
24 | COC(=O)c1cc(OC(=O)c2cc(O)c(O)c(O)c2)ccc1OC(=O)c1cc(O)c(O)c(O)c1 | 36 µM | inhibition [15]: 43%
25 | O=C(Oc1ccc2cccc(OC(=O)c3cc(O)c(O)c(O)c3)c2c1)c1cc(O)c(O)c(O)c1 | 47 µM | inhibition [16]: inactive
26 | O=C(Oc1ccc2cc(OC(=O)c3cc(O)c(O)c(O)c3)ccc2c1)c1cc(O)c(O)c(O)c1 | 5 µM | inhibition [17]: inactive
